Compound activity deposited in PubChem by several laboratories.
EBNA-1 inh – blocks EBNA-1 binding to DNA; EBNA-1 DNA binding, fluorescence polarization; inhibition, % at 14.8 µM; 300,000 compounds, 0.34% hits; AID 1950; in the data active = inhibition above about 28%
PfGluPho inh – PfG6PD (Plasmodium falciparum) enzyme inhibition. PfGluPho enzyme, NADPH resazurin-diaphorase fluorescence. AID 504690. 350,000 compounds, 0.78% hits. inhibition, % at 20 µM;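 active = inhibition reaching at least a set limit at 20 µM in the primary screen, cut at about 59% in these data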;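 also: 0% = DMSO wells with substrate and 100% = DMSO wells lacking glucose-6-phosphate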
UBC13 polyUb – blocks human UBC13 polyubiquitin chain formation; 330,000 compounds, 0.47% hits; inhibition, % at 20 µM; AID 485273; TR-FRET; in the data active = inhibition above about 45%, passing the limit was not always enough
PfM18AAP inh-1 – PfM18AAP enzyme inhibition; 290,000 compounds, 1.2% hits; inhibition, % at 7.35 µM; recombinant PfM18AAP, H-Glu-NHMec fluorogenic cleavage;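 active = inhibition above the campaign mean inhibition over all tested compounds plus 3 SD, cut at about 28% in these data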;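 also: 0% = plate median of test compound wells and 100% = 2 mM ZnCl2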
ZTA counter – ZTA (EBV) inhibition in EBNA-1 counter-screen; inhibition, % at 11 µM; 320,000 compounds, 0.15% hits; ZTA-DNA binding, fluorescence polarization; in the data active = inhibition above about 33%
Apaf-1 inh – inhibitors of human Apaf-1 apoptosome. O14727. inhibition, % at 20 µM. 330,000 compounds, 0.71% hits. reconstituted apoptosome caspase-3 activity, DEVD-Rh110 fluorescence. AID 489030; active = inhibition of at least 40% at 20 µM;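 also: plate controls were DMSO wells for no effect and DEVD-CHO caspase inhibitor wells for full effect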
Target sequence (O14727 whole entry, looked up): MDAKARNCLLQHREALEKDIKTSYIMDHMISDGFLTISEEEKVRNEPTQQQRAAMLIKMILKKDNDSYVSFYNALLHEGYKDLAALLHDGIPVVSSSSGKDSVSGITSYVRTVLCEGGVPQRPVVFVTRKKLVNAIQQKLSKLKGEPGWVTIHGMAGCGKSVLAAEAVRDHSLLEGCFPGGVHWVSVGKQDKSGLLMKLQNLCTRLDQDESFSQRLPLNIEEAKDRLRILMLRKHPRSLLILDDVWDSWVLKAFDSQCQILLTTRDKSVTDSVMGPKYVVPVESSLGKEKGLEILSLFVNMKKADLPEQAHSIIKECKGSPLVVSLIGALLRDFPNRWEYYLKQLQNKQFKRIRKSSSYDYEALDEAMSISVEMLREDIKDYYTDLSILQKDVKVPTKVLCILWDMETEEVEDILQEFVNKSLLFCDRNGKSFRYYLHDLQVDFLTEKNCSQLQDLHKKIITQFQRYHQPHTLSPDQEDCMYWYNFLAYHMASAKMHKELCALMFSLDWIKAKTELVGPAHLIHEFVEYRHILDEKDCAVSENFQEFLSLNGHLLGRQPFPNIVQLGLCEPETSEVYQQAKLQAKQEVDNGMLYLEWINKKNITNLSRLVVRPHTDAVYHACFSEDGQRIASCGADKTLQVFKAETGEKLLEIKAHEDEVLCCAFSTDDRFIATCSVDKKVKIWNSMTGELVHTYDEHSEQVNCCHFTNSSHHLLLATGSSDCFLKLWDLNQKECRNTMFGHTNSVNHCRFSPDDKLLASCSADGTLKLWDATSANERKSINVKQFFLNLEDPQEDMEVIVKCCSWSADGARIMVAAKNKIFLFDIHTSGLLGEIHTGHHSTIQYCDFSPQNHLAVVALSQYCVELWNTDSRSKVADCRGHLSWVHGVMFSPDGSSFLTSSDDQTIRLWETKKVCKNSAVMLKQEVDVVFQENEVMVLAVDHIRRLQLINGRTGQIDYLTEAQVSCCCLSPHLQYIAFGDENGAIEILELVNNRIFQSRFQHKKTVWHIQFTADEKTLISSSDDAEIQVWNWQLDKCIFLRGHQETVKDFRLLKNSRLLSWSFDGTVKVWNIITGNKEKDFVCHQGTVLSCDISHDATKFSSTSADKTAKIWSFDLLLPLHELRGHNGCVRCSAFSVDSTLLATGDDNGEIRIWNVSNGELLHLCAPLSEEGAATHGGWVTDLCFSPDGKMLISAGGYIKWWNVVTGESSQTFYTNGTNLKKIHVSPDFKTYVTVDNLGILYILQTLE
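System: Apoptosome proteins | Medium: Hepes pH 7.5 with detergent and BSA | Also added: Cytochrome c trigger plus (Z-DEVD)2-Rh110 caspase-3 substrate | Incubation: 30 min compound preincubation, 50 min activation, room temperature | Detection: Rhodamine 110 fluorescence at Ex 480/Em 540 nm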
PfM18AAP inh-2 – PfM18AAP inhibition, confirmation; AID 2170; inhibition, % at 7.35 µM; recombinant PfM18AAP, H-Glu-NHMec fluorogenic cleavage; 2,400 compounds, 28% hits; shares compounds with PfM18AAP inh-1;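 active = mean inhibition over replicate wells above the hit cutoff set for the earlier primary screen, cut at about 29% in these data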;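 also: 0% = median of test compound wells and 100% = 2 mM ZnCl2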
CTSL1 confirm – counter-screen for PFM18AAP inhibitors: confirmation of human cathepsin L inhibitors; 2,400 tested, under 10 active; shares compounds with PfM18AAP inh-1; inhibition, % at 5.96 µM; purified cathepsin L1, Z-Leu-Arg-MCA fluorescence;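 active = average inhibition across replicates above the hit cutoff set in the earlier primary screen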;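 also: 0% = median of test compound wells and 100% = Z-Phe-Ala-diazomethylketone 1 µM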
* hit, by the source's call; nt = not tested or not shown. Sampled rows, rich in hits. Any-hit rate of the full collection: about 2.9%.

SMILES | EBNA-1 inh | PfGluPho inh | UBC13 polyUb | PfM18AAP inh-1 | ZTA counter | Apaf-1 inh | PfM18AAP inh-2 | CTSL1 confirm
NC(=S)NN=C1C=CCCC1 | nt | 15 | nt | nt | nt | nt | nt | nt
O=C(Nc1ccc2c(c1)OCO2)Nc1ccccc1F | -6 | 23 | -3 | 1 | 3 | 5 | nt | nt
O=c1[nH]c2cc3c(cc2cc1CN(CCN1CCOCC1)C(=S)NCC1CCCO1)OCO3 (stereo unspecified) | 1 | -1 | 2 | 41* | 8 | 1 | -36 | 0
COc1ccc(NC(=O)c2sc3nc(N4CCOCC4)c4c(c3c2N)CC(C)(C)OC4)cc1 | 0 | 31 | 32 | 36* | 9 | 4 | -56 | -8
CCOC(=O)c1c(C)oc2c(CC(=O)c3ccccc3)c(Cl)c(O)c(O)c12 | 6 | -18 | nt | 45* | 3 | nt | 24 | 3
O=C1Nc2ccc(Br)cc2C1=Nc1cccnc1 | -3 | 8 | -23 | 0 | -5 | 11 | nt | nt
O=C(NNc1ccc([N+](=O)[O-])cc1)c1ccco1 | -13 | 46 | -6 | 69* | 9 | 14 | 45* | 4
COc1ccc(NC(=O)NNC(=O)C(C)Oc2ccc3ccccc3c2)cc1OC (stereo unspecified) | 7 | 9 | 4 | 7 | 10 | 2 | nt | nt
CCC(=O)OCC(=O)[C@@]1(OC(=O)CC)[C@@H](C)C[C@H]2[C@@H]3CCC4=CC(=O)C=C[C@]4(C)[C@@]3(Cl)[C@@H](O)C[C@@]21C | 1 | 27 | -21 | nt | -7 | 9 | nt | nt
OC(c1cccs1)(c1cccs1)C1C[N+]2(CF)CCC1CC2 (stereo unspecified) | 4 | 7 | 10 | -2 | 0 | -19 | nt | nt
COC(=O)c1cc(C)c(C)cc1NC1OC(CO)C(O)C1O (stereo unspecified) | nt | 0 | nt | nt | nt | nt | nt | nt
Oc1ccc(/C=N/N=C/c2ccc(O)c(O)c2)cc1O | 3 | 17 | -11 | 81* | 8 | -5 | 76* | 6
CCNC(=S)NNC(=O)CSc1nc2ccccc2n1C | -8 | -5 | -3 | 32* | -8 | -20 | 2 | -1
Cc1ccc(NC(=O)C2COc3ccccc3O2)cc1S(=O)(=O)N1CCCCC1 (stereo unspecified) | nt | 16 | 3 | nt | -8 | 13 | nt | nt
Cc1ccc(CNC(=O)Nc2ccc(OC(F)(F)F)cc2)n1C | -7 | 14 | 3 | 23 | -14 | 8 | nt | nt
CC(=O)NC(c1ccco1)c1ccc2cccnc2c1O (stereo unspecified) | 0 | -22 | -15 | 48* | -2 | -13 | -13 | 5
O=C(NNC(=S)Nc1ccc(Cl)cc1)c1cccs1 | 3 | -26 | -5 | 8 | 13 | -4 | nt | nt
O=[N+]([O-])c1cc([N+](=O)[O-])c2cccnc2c1Oc1ccccc1O | -1 | -4 | nt | 84* | 15 | nt | 60* | 4
Oc1ccc(-c2csc(Nc3ncccn3)n2)c(O)c1 | 1 | 25 | 1 | 18 | 8 | 1 | nt | nt
CCOc1ccccc1-n1c(SCC(=O)N2CCOCC2)nc2ccccc2c1=O | -17 | -1 | -2 | 10 | -14 | 1 | nt | nt
Nc1nc(SCC(=O)NCCc2ccccc2)[nH]c(=O)c1-c1ccccc1 | -11 | nt | -5 | -1 | 8 | 6 | nt | nt
Cc1ccsc1/C=N/NC(=O)Cc1ccc(Cl)cc1 | 2 | 13 | 1 | -7 | -7 | 16 | nt | nt
O=C(Nn1cnnc1)c1cc(-c2cccc(Br)c2)nc2ccccc12 | 1 | 12 | -1 | 61* | 16 | -17 | 57* | 2
CC(=O)c1cc(-c2ccc(F)cc2)n(CCC(=O)Nc2cc(C)[nH]n2)c1C | 3 | 7 | 3 | 57* | 11 | -2 | -48 | -5
Cc1ccc(C(=S)N2CCN(Cc3ccccc3)CC2)s1 | 6 | 56 | 11 | 35* | 12 | 5 | 14 | 5
SMILES | EBNA-1 inh | PfGluPho inh | UBC13 polyUb | PfM18AAP inh-1 | ZTA counter | Apaf-1 inh | PfM18AAP inh-2 | CTSL1 confirm
CCOC(=O)C1=C(C)NC(=S)NC1c1ccco1 (stereo unspecified) | -3 | 49 | 0 | 35* | 2 | -13 | -28 | 7
Oc1c(C(c2ccc(F)cc2)N2CCc3ccccc3C2)sc2ncnn12 (stereo unspecified) | 2 | 32 | -4 | 53* | -2 | 0 | 25 | -5
O=C(Nc1ccc2c(c1)OCO2)NC1(C(F)(F)F)Oc2ccccc2O1 | 2 | 47 | 7 | 57* | 8 | 4 | 18 | 0
Cc1cccc(-n2c(CNC(=O)Cc3ccccc3)n[nH]c2=S)c1 | -4 | 38 | -3 | 38* | -21 | -2 | 2 | 1
O=C(Nn1cnnc1)C(c1ccccc1)c1ccccc1 | 2 | -3 | -3 | 43* | -4 | -2 | 21 | -9
CCOc1ccc(CCN2C(=S)N([C@@H](CC(C)C)CN3CCCC3CN3C(=S)NC[C@@H]3Cc3ccc(O)cc3)C[C@@H]2Cc2ccccc2)cc1 (stereo partly specified) | nt | 9 | nt | nt | nt | nt | nt | nt
COc1ccc(NC(=O)NNC(=O)CCc2ccc(O)c(O)c2)cc1OC | 1 | 5 | 2 | 82* | 1 | -8 | 61* | -2
COc1ccccc1-n1nc(C(=O)Nc2ccc3c(c2)OCO3)c2ccccc2c1=O | 7 | -12 | -9 | 1 | -2 | 3 | nt | nt
CCOC(=O)c1cc(-c2ccccc2)sc1NC(=O)C(C)C | -6 | 15 | 6 | -8 | 10 | 11 | nt | nt
Cc1nn(CC(=O)Nc2cccc(C(F)(F)F)c2)c(=O)c2cccn12 | 9 | 0 | 2 | 4 | -2 | 0 | nt | nt
CC(=NNC(=S)N1CCC1)c1ccccn1 | nt | 50 | nt | nt | nt | nt | nt | nt
O=C(NNc1cccc(Cl)n1)Nc1cccc(Cl)c1 | -4 | 49 | -3 | 52* | -15 | -1 | 49* | 2
COC(=O)CCCC1=CC2=C(c3ccccc3)C(=O)C(C)(OC(=O)C3CCCC3)C(=O)C2=CN1CC1CC1 (stereo unspecified) | 15 | 8 | -21 | nt | -5 | 21 | nt | nt
Oc1ccc(-c2csc(-c3ccccc3)n2)cc1O | 7 | 1 | 20 | 55* | -15 | 5 | 60* | 7
COc1ccc(NC(=O)NNC(=O)c2ccc3ccccc3c2O)cc1OC | 2 | -19 | 4 | 39* | 18 | 12 | 12 | -1
CCN(CC)C(=O)[C@H]1C[C@H](CC(=O)NC(C)(C)C)C(=O)N2CCc3c([nH]c4ccc(Cl)cc34)[C@]12C | nt | 10 | nt | nt | nt | 20 | nt | nt
COc1cc(OC)c(C(=O)c2ccccc2[N+](=O)[O-])c(OC)c1 | nt | 6 | nt | nt | nt | nt | nt | nt
S=c1[nH]nc(Cc2noc3ccccc23)n1-c1ccccc1 | 6 | 26 | -2 | 33* | -1 | -5 | -1 | -3
O=C(CNC(=O)c1ccccc1)NCCc1ccc(O)c(O)c1 | -8 | nt | 7 | 84* | -5 | 2 | 73* | -5
Cc1cccc(OCCSc2nc(N)cc(N)n2)c1 | 6 | 14 | -8 | 42* | -3 | -10 | 8 | 0
Cc1cc(C(=O)CSc2ncn[nH]2)c(C)n1-c1cccc(S(=O)(=O)N2CCOCC2)c1 | -4 | 7 | -15 | 46* | -2 | 8 | 24 | 5
